# From ChEMBL document CHEMBL4665753, “Ecdysteroid Derivatives that Reverse P-Glycoprotein-Mediated Drug Resistance” (J Nat Prod, 2020)
# Activity calls are given as the source filed them. The calls are words filed in the database; no cut-off is given here.
# Experiments:
# [1] = species on record: Homo sapiens; test: Stimulation of P-gp ATPase activity (unknown origin) assessed as increase in ATP consumption at 10 uM relative to control; settings: filed as activator
# Procedure, shortened: (§1)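 Luminescent P-gp-Glo assay on recombinant human P-gp in a membrane fraction (25 μg), with sodium orthovanadate (100 μM) as ATPase inhibitor. Reactions were started with 10 mM MgATP and stopped after 40 min with luciferase detection reagent; luminescence was read 60 min later. ATP consumption appears as lost luminescence. Activity is given as fold change versus untreated control, mean of three independent experiments.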
# [2] = Cytotoxicity against human peripheral blood lymphocytes assessed as cell growth inhibition after 72 hrs by MTT assay; assay type: functional; settings: Lymphocyte
# Procedure, shortened: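 Resting, non-PHA-stimulated lymphocytes from healthy-donor buffy coats were isolated by density-gradient centrifugation and incubated overnight in RPMI-1640 with 10% FBS. Nonadherent cells were then seeded at 5 × 10^5 cells/mL with a range of compound concentrations for 72 h. Viability was read by MTT at 560 nm. GI50 was taken as 50% proliferation inhibition from log concentration plots.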
# [3] = Cytotoxicity against human peripheral blood lymphocytes assessed as cell growth inhibition after 72 hrs in presence of PHA by MTT assay; assay type: functional; settings: Lymphocyte
# Procedure, shortened: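 Lymphocytes from healthy-donor buffy coats were isolated by density-gradient centrifugation and incubated overnight in RPMI-1640 with 10% FBS. Nonadherent cells were reseeded at 5 × 10^5 cells/mL in medium with 2.5 μg/mL PHA so they would proliferate, then exposed to a range of compound concentrations for 72 h. Viability was read by MTT at 560 nm. GI50 was taken as 50% proliferation inhibition.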
# [4] = species on record: Homo sapiens; test: Stimulation of P-gp ATPase activity (unknown origin) assessed as increase in ATP consumption at 1 uM relative to control; settings: filed as activator; procedure, shortened: as §1
# [5] = target: ATP-dependent translocase ABCB1 (Homo sapiens, UniProt P08183); test: Inhibition of ABCB1 in human […] cells after 2 hrs by Hoechst dye based flow cytometric analysis; assay type: cell-based
# Procedure, shortened: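 Medulloblastoma DAOY cells were treated with compounds at 10 μM for 2 h. Cells (10^6/mL) were stained with 5 μg/mL Hoechst 33342 in αMEM with 2% FBS for 90 min at 37 °C, then with 2 μg/mL propidium iodide at 4 °C for 10 min. Side-population cells were gated on PI-negative events on a Hoechst red vs blue plot under UV excitation, acquiring at least 30 000 live events.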
# [6] = system: CEM/VLB100; test: Synergistic antiproliferative activity against human CEM/VLB100 cells assessed as reduction in cell viability at 1:10 test compound to vinblastine after 48 hrs by MTT assay
# ATP-dependent translocase ABCB1, sequence (P08183 whole entry): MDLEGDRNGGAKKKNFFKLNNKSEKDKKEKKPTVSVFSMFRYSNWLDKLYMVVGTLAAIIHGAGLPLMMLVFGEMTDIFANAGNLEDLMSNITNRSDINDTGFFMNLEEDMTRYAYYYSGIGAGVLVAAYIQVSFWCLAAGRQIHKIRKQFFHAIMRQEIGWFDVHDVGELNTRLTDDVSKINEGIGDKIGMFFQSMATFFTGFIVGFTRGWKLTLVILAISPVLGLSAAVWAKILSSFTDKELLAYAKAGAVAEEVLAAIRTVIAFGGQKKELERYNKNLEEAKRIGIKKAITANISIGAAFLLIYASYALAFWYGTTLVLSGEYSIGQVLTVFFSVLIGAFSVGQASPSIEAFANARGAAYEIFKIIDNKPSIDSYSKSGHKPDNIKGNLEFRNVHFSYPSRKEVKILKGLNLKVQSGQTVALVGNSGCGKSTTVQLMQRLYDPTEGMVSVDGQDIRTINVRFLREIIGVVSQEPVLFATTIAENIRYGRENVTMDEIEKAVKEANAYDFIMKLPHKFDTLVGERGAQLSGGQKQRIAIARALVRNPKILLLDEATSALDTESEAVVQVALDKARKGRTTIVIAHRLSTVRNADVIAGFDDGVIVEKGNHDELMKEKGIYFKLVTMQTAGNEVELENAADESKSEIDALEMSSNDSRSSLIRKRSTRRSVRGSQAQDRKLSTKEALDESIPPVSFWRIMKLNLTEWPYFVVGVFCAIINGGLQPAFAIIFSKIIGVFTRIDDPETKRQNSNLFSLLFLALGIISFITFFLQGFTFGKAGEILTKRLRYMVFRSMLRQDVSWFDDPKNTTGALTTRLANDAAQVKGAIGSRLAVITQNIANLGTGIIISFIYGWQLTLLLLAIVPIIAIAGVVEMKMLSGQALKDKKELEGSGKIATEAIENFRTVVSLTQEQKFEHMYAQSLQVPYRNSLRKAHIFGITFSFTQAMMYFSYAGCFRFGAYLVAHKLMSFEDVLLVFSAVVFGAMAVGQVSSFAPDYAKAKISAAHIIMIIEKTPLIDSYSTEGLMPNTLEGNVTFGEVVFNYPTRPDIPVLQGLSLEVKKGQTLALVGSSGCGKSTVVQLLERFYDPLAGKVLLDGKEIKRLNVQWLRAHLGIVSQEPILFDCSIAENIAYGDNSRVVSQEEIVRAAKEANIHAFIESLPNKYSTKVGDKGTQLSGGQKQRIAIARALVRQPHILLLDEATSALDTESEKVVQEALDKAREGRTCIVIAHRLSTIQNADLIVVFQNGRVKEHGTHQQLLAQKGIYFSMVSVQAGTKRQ
compound,measurement,setting,value
COc1ccc(CCN(C)CCCC(C#N)(c2ccc(OC)c(OC)c2)C(C)C)cc1OC (stereo unspecified),fold change (FC),[1],4
CC(C)(O)CC[C@H]1OC2(CCCCC2)O[C@]1(C)[C@H]1CC[C@@]2(O)C3=CC(=O)[C@@H]4C[C@H]5OC6(CCCCC6)O[C@H]5C[C@]4(C)[C@H]3CC[C@]12C,GI50,[2],61.7 µM
same,GI50,[3],42.8 µM
same,fold change (FC),[4],6
same,inhibition (INH),[5],Active
same,Activity,[6],Active
CC(C)(O)CC[C@@H](OC(=O)c1ccccc1)[C@](C)(O)[C@H]1CC[C@@]2(O)C3=CC(=O)[C@@H]4C[C@@H](OC(=O)c5ccccc5)[C@@H](OC(=O)c5ccccc5)C[C@]4(C)[C@H]3CC[C@]12C,GI50,[2],> 100 µM
same,GI50,[3],19.9 µM
same,fold change (FC),[1],4
same,inhibition (INH),[5],Active
same,Activity,[6],Active
